Measured values published in ChEMBL document CHEMBL1150111, “Natural products inhibiting Candida albicans secreted aspartic proteases from Lycopodium cernuum” (J Nat Prod, 2002).
≈ marks a conversion by molar mass, not a printed value. Calls of active or inactive are those of the source. The calls are words filed in the database; no cut-off is given here.

Tests used:
Candida albicans = experiment: (§1) Inhibition of Candida albicans secreted aspartic protease
How it was run: (§2)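 Candida albicans secreted aspartic protease (SAP) inhibition assay run by the earlier published method. Aspartic protease inhibitor pepstatin A served as positive control. Activity is reported as IC50 in µg/mL.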

[1] = as §1; how it was run: as §2

Structure (SMILES) | Activity (Candida albicans) | IC50 [1] [µg/mL]
CC1(C)[C@H](O)CC[C@]2(C)[C@H]3CC[C@H]4[C@@](C)(CC[C@@H]5[C@]4(C)CC[C@@H](O)[C@]5(C)CO)CC3=CC(=O)[C@@H]12 | inactive | 
CC(=O)O[C@H]1CC[C@@]2(C)[C@@H](CC[C@@]3(C)C[C@@]4(O)[C@H](CC[C@@H]32)[C@@]2(C)CC[C@@H](OC(C)=O)C(C)(C)[C@@H]2C[C@@H]4O)[C@@]1(C)C(=O)O | inactive | 
O=C(/C=C/c1ccc(O)cc1)OC[C@H]1O[C@@H](Oc2ccc(-c3cc(=O)c4c(O)cc(O)cc4o3)cc2)[C@H](OC(=O)/C=C/c2ccc(O)cc2)[C@@H](O)[C@@H]1O |  | 8.5 (≈ 11.7 µM)
COC(=O)[C@@]1(C)[C@H](O)CC[C@@]2(C)[C@H]1CC[C@@]1(C)CC3=CC(=O)[C@@H]4[C@](C)(CC[C@@H](O)[C@]4(C)CO)[C@H]3CC[C@@H]12 | inactive | 
CC(=O)O[C@H]1CC[C@@]2(C)[C@@H](CC[C@@]3(C)C[C@@]4(O)[C@H](O)C[C@H]5C(C)(C)[C@H](OC(C)=O)CC[C@]5(C)[C@H]4CC[C@@H]32)[C@@]1(C)C(=O)O | inactive | 
CC(=O)OC[C@]1(C)[C@@H]2C[C@H](OC(C)=O)[C@@]3(O)C[C@]4(C)CC[C@@H]5[C@](C)(CC[C@H](OC(C)=O)[C@]5(C)C(=O)O)[C@H]4CC[C@@H]3[C@@]2(C)CC[C@H]1OC(C)=O | inactive | 
C[C@@]12CC[C@@H]3[C@](C)(CC[C@H](O)[C@]3(C)C(=O)O)[C@H]1CC[C@H]1C(=CC[C@@H]3[C@]1(C)CC[C@@H](O)[C@]3(C)CO)C2 | inactive | 
CC1(C)[C@@H](O)CC[C@@]2(C)[C@H]1CC[C@@]1(C)CC3=CC[C@H]4C(C)(C)[C@H](O)CC[C@]4(C)[C@H]3CC[C@@H]12 | inactive | 
C[C@@]12CC[C@@H]3[C@](C)(CC[C@H](O)[C@]3(C)C(=O)O)[C@H]1CC[C@@H]1[C@@]3(C)CC[C@@H](O)[C@](C)(CO)[C@@H]3C[C@H](O)[C@@]1(O)C2 [LYCERNUIC ACID C] |  | 20 (≈ 38.3 µM)
COC(=O)[C@]1(C)[C@@H]2CC[C@@]3(C)CC4=CC(=O)[C@@H]5[C@](C)(CC[C@@H](O)[C@]5(C)CO)[C@H]4CC[C@@H]3[C@@]2(C)CC[C@@H]1O | inactive | 
CC(=O)O[C@H]1CC[C@@]2(C)[C@@H](CC[C@@]3(C)CC4=CC[C@H]5C(C)(C)[C@H](OC(C)=O)CC[C@]5(C)[C@H]4CC[C@@H]32)[C@@]1(C)C(=O)O | inactive | 
CC1(C)[C@H](O)CC[C@]2(C)[C@H]3CC[C@H]4[C@@](C)(CC[C@@H]5[C@]4(C)CC[C@H](O)[C@]5(C)C(=O)O)CC3=CC[C@@H]12 | inactive | 
CC(=O)O[C@H]1CC[C@@]2(C)[C@@H](CC[C@@]3(C)CC4=C(CC[C@@H]32)[C@@]2(C)CC[C@@H](OC(C)=O)C(C)(C)[C@@H]2CC4)[C@@]1(C)C(=O)O | inactive | 
CC(C)CC(=O)N[C@H](C(=O)N[C@H](C(=O)N[C@@H](CC(C)C)[C@@H](O)CC(=O)N[C@@H](C)C(=O)N[C@@H](CC(C)C)[C@@H](O)CC(=O)O)C(C)C)C(C)C [PEPSTATIN] |  | 0.0015 (≈ 0.00219 µM)
CC1(C)[C@H](O)CC[C@@]2(C)[C@H]1CC[C@]1(O)C[C@]3(C)CC[C@@H]4[C@](C)(CC[C@H](O)[C@]4(C)C(=O)O)[C@H]3CC[C@@H]12 | inactive | 
CC1(C)[C@H](O)CC[C@]2(C)[C@H]3CC[C@H]4[C@@](C)(CC[C@@H]5[C@]4(C)CC[C@H](O)[C@]5(C)C(=O)O)C[C@]3(O)[C@@H](O)C[C@@H]12 | inactive | 
CC(=O)O[C@H]1CC[C@@]2(C)[C@@H](CC[C@@]3(C)C[C@@]4(O)CC[C@H]5C(C)(C)[C@H](OC(C)=O)CC[C@]5(C)[C@H]4CC[C@@H]32)[C@@]1(C)C(=O)O | inactive | 
CC1(C)[C@@H](O)CC[C@@]2(C)[C@H]1CC[C@@]1(C)CC3=CC[C@H]4C(C)(C)[C@@H](O)CC[C@]4(C)[C@H]3CC[C@@H]12 | inactive | 
